Measured values from the array DNA melting data of Ke et al. (doi:10.1101/2024.01.08.574731).

What was measured:
[1] = folding enthalpy; higher = less favourable; fluorescence melt of hairpins on a sequencing array, two-state fit; details: sodium 0.088 M
Method in brief: (§1)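 Melting temperature and folding enthalpy were obtained by bootstrapped two-state fitting. Fits used Cy3 fluorescence of library hairpins with annealed Cy3 and quencher oligos on a sequenced MiSeq flow cell, imaged in 50 mM Na-HEPES pH 8.0, 25 mM NaCl in 2.5 °C steps up to 60 °C and normalised to pre-quench Cy3 and control constructs. Four replicates were combined by inverse-variance weighting, and fitted temperatures were raised by 9.35 °C to match UV melts.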

[2] = melting temperature; fluorescence melt of hairpins on a sequencing array, two-state fit, raised by 9.35 °C to match UV melts; details: sodium 0.088 M
Method in brief: as §1

Sequence | folding enthalpy [1] [kcal/mol] | Tm [2] [°C]
GACGACGAAAGTCGTGTC ((((((....)))..))) | -10.5 | 59.9
GACGACGGAAACACCGTC ((((..(....)..)))) | -13.2 | 38.2
GACGACGGAAACATCGTC (((((.(....).))))) | -34.2 | 45.7
GACGATGGAAACATCGTC (((((((....))))))) | -41.7 | 67.9
GACGCAACGAAAGTTGTC (((..(((....)))))) | -10 | 34.1
GACGCACGAAAGTGTGTC (((.(((....))).))) | -45.6 | 61.8
GACGCAGAAATGCGTC ((((((....)))))) | -35.9 | 68.5
GACGCAGGAAACTGTGTC (((.(((....))).))) | -39.8 | 52.5
GACGCCCCGAAAGGGGTC (((..(((....)))))) | -7.73 | 40.2
GACGCCGAAAGGCATGTC ((((((....)))..))) | -15.2 | 43.3
GACGCCGAAAGGCCAGTC ((((((....)))..))) | -15 | 40.7
GACGCCGAAAGGCGAGTC ((((((....)))..))) | -8.04 | 43.7
GACGCCGGAAACGGTGTC (((.(((....))).))) | -45.9 | 63.9
GACGCGGCGAAAGCCGTC (((..(((....)))))) | -5.1 | 32.6
GACGCGGGAAACCGTGTC (((.(((....))).))) | -39.4 | 58.2
GACGCTGGAAACAGCATC ((.((((....)))).)) | -12.7 | 41.3
GACGGCGAAAGCCCAGTC ((((((....)))..))) | -13.1 | 41.8
GACGGCGAAAGCCGAGTC ((((((....)))..))) | -8.09 | 45.8
GACGGCGGAAACACCGCC (.(((.(....).))).) | -10.1 | 44.1
GACGGCGGAAACGTCGTC ((((.((....)).)))) | -52.8 | 61.1
GACGGGCGAAAGCCAGTC (((.(((....))).))) | -21.7 | 67.9
GACGGGGGAAACCTCGTC ((((.((....)).)))) | -31.7 | 55.1
GACGGTGAAAACCGTC ((((((....)))))) | -32.1 | 68.5

Sequence | folding enthalpy [1] [kcal/mol] | Tm [2] [°C]
GACGGTGGAAACGCCGTC (((((.(....).))))) | -37.7 | 62.9
GACGTACGAAAGTAGGTC (((.(((....))).))) | -38.5 | 52.6
GACGTACGAAAGTATGTC (((.(((....))).))) | -43.4 | 54.6
GACGTAGAAATACGTC ((((((....)))))) | -38.5 | 55
GACGTCCGAAAGGAGGTC (((.(((....))).))) | -30.9 | 58.3
GACGTCGGAAACGATGTC (((.(((....))).))) | -52.2 | 54.7
GACGTGCGAAAGCAGGTC (((.(((....))).))) | -36.2 | 62.4
GACGTGGGAAACCACACC (..((((....))))..) | -11.9 | 25.5
GACGTGGGAAACCACATC ((.((((....)))).)) | -17.4 | 34.5
GACGTGGGAAACCATGTC (((.(((....))).))) | -42.7 | 51.4
GACGTGGGAAACCGCGTC ((((.((....)).)))) | -43.8 | 61.5
GACGTTGAAAAACGTC ((((((....)))))) | -33.9 | 60.1
GACGTTGGAAACAACACC (..((((....))))..) | -9.55 | 25.2
GACGTTGGAAACGATGTC (((.(.(....).).))) | -16.9 | 33.4
GACTAACGAAAGTTCGTC (((.(((....))).))) | -30.5 | 42.5
GACTAACGAAAGTTTGTC (((.(((....))).))) | -30.9 | 47
GACTAAGAAATTAGTC ((((((....)))))) | -24.9 | 40.5
GACTAAGCGAAAGCTGTC (((..(((....)))))) | -15 | 45
GACTACCGAAAGGTCGTC (((.(((....))).))) | -39.4 | 48.6
GACTACCGAAAGGTGGTC (((.(((....))).))) | -38.6 | 58.4
GACTACGAAAGTAACGTC ((((((....)))..))) | -16 | 31.8
GACTACGAAAGTACAGTC ((((((....)))..))) | -18.3 | 34
GACTACGAAAGTACGGTC ((((((....)))..))) | -20.4 | 32

Sequence | folding enthalpy [1] [kcal/mol] | Tm [2] [°C]
GACTACGAAAGTATCGTC ((((((....)))..))) | -20.4 | 31.1
GACTAGGGAAACCCAGTC ((((.((....)).)))) | -30.1 | 40.2
GACTAGGGAAACCTGGTC (((.(((....))).))) | -35.7 | 46.7
GACTAGGGAAACTTAGTC (((((.(....).))))) | -30.1 | 37.9
GACTATGAAAATAGTC ((((((....)))))) | -32.8 | 49.5
GACTATGCGAAAGCAGTC (((..(((....)))))) | -15.3 | 44
GACTATGGAAACATGGTC (((.(((....))).))) | -35.5 | 45.4
GACTCAACGAAAGTTGTC (((..(((....)))))) | -10.2 | 29.9
GACTCACGAAAGTGTGTC (((.(((....))).))) | -38.5 | 53.7
GACTCAGGAAACTGGGTC (((.(((....))).))) | -37.8 | 49.2
GACTCCACGAAAGTGGTC (((..(((....)))))) | -8.79 | 29.5
GACTCCGAAAGGAACGTC ((((((....)))..))) | -15.2 | 36
GACTCCGAAAGGAATGTC ((((((....)))..))) | -17.7 | 38.6
GACTCCGAAAGGACGGTC ((((((....)))..))) | -17.9 | 35.3
GACTCCGAAAGGAGGGTC ((((((....)))..))) | -17 | 50.8
GACTCCGGAAACGGAATC ((.((((....)))).)) | -19.1 | 36.4
GACTCCGGAAACGGAGCC (.(((((....))))).) | -13.6 | 50.5
GACTCGGGAAACCGAATC ((.((((....)))).)) | -18.2 | 35.4
GACTCGGGAAACTGGGTC (((.(.(....).).))) | -29.9 | 38
GACTCTGAAAAGAGTC ((((((....)))))) | -32 | 58
GACTCTGGAAACAGAATC ((.((((....)))).)) | -22.3 | 28.5
GACTGAACGAAAGTTGTC (((..(((....)))))) | -19.5 | 32.8
GACTGAGCGAAAGCTGTC (((..(((....)))))) | -12.7 | 44.1

Sequence | folding enthalpy [1] [kcal/mol] | Tm [2] [°C]
GACTGCCGAAAGGCGTC (((.(((....)))))) | -13.8 | 53.8
GACTGCGAAAGCAAGTC ((((((....))).))) | -21.3 | 56.1
GACTGCGAAAGCACAGTC ((((((....)))..))) | -13.2 | 44.5
GACTGCGGAAACGCAGCC (.(((((....))))).) | -11.2 | 52
GACTGGGCGAAAGCCGTC (((..(((....)))))) | -10.4 | 56.1
GACTGTGAAAACAGTC ((((((....)))))) | -34.1 | 58.5
GACTGTGGAAACACAGCC (.(((((....))))).) | -13.7 | 43.7
GACTGTGGAAACACGGTC (((.(((....))).))) | -40.6 | 52.2
GACTTAGCGAAAGCTGTC (((..(((....)))))) | -14.6 | 43.8
GACTTCACGAAAGTGGTC (((..(((....)))))) | -12.1 | 31.4
GACTTCCGAAAGGAGTC (((.(((....)))))) | -24.8 | 46.4
GACTTCGAAAGAAGTC ((((((....)))))) | -38.8 | 62
GACTTCGCGAAAGCGGTC (((..(((....)))))) | -7.56 | 35.1
GACTTCGGAAACGAAGTC (((((((....))))))) | -38.6 | 66.3
GACTTGACGAAAGTCGTC (((..(((....)))))) | -15.8 | 51.7
GACTTGGGAAACCAAGCC (.(((((....))))).) | -19.1 | 41.8
GACTTGGGAAACTAGGTC (((.(.(....).).))) | -9.69 | 25.4
GACTTTGGAAACAGAGTC ((((.((....)).)))) | -31.1 | 38.1
GAGAAACGAAAGTTCTC (((.(((....)))))) | -24.4 | 40.9
GAGAAAGCGAAAGCTCTC (((..(((....)))))) | -14.6 | 40.2
GAGAAAGGAAACTTTCCC (.(((((....))))).) | -12.3 | 25.1
GAGAACCGAAAGGTCCTC (((.(((....))).))) | -24.6 | 46.6
